Assay results from ChEMBL document CHEMBL5674874, “BRD4 facilitates DNA damage response and represses CBX5/Heterochromatin protein 1 (HP1)” (Oncotarget, 2017).
Activity calls are given as the source filed them. No cut-off for these calls is given here.

Experiments:
[1] = system: OVCAR-5; assay: Cytotoxicity against human OVCAR-5 cells assessed as reduction in cell viability after 3 days by XTT assay; format: functional, cell-based; settings: OVCAR-5, 72 h
Summary of the method: (§1)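 Ovarian cancer lines in RPMI with 10% heat-inactivated FBS were seeded at 2,000-4000 cells/well in triplicate. Drug from DMSO stock was added 24hr later, and XTT was read 3 days after drug addition. Proliferation is relative to negative control, and IC50 was calculated from the individual XTT data points.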

[2] = system: OVCAR-3; assay: Cytotoxicity against human OVCAR-3 cells assessed as reduction in cell viability after 3 days by XTT assay; format: functional, cell-based; settings: OVCAR-3, 72 h; summary of the method: as §1
[3] = system: OVCAR-8; assay: Cytotoxicity against human OVCAR-8 cells assessed as reduction in cell viability after 3 days by XTT assay; format: functional, cell-based; settings: OVCAR-8, 72 h; summary of the method: as §1
[4] = system: A2780; assay: Cytotoxicity against human A2780 cells assessed as reduction in cell viability after 3 days by XTT assay; format: functional, cell-based; settings: A2780, 72 h; summary of the method: as §1
[5] = system: SK-OV-3; assay: Cytotoxicity against human SK-OV-3 cells assessed as reduction in cell viability after 3 days by XTT assay; format: functional, cell-based; settings: SK-OV-3, 72 h; summary of the method: as §1
[6] = system: A2780; assay: Induction of DNA damage response in human A2780 cells assessed as CHK1 Ser345 phosphorylation at 2.5 uM in presence of 2.5 nM CHK1 inhibitor LY2606368 after 24 hrs by Western blot analysis; format: functional, cell-based
Summary of the method: (§2)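 Cells were exposed to JQ1 (2.5 μM) and/or LY2606368 (2.5 nM) for 24hr. Sub-confluent cells were lysed in 1% NP40 buffer with protease and phosphatase inhibitors, and protein was measured by BCA. Total lysates were blotted for phospho-CHK1 (Ser345) and CHK1 with GAPDH as loading control, using HRP chemiluminescence detection. Blots were repeated three times.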

[7] = system: OVCAR-5; assay: Induction of DNA damage response in human OVCAR-5 cells assessed as CHK1 Ser345 phosphorylation at 2.5 uM in presence of 2.5 nM CHK1 inhibitor LY2606368 after 24 hrs by Western blot analysis; format: functional, cell-based; summary of the method: as §2
[8] = system: IGROV-1; assay: Induction of DNA damage response in human IGROV-1 cells assessed as CHK1 Ser345 phosphorylation at 2.5 uM in presence of 2.5 nM CHK1 inhibitor LY2606368 after 24 hrs by Western blot analysis; format: functional, cell-based; summary of the method: as §2
[9] = system: OVCAR-3; assay: Induction of DNA damage response in human OVCAR-3 cells assessed as CHK1 Ser345 phosphorylation at 2.5 uM in presence of 2.5 nM CHK1 inhibitor LY2606368 after 24 hrs by Western blot analysis; format: functional, cell-based; summary of the method: as §2
[10] = system: SK-OV-3; assay: Induction of DNA damage response in human SK-OV-3 cells assessed as CHK1 Ser345 phosphorylation at 2.5 uM in presence of 2.5 nM CHK1 inhibitor LY2606368 after 24 hrs by Western blot analysis; format: functional, cell-based; summary of the method: as §2
[11] = system: OVCAR-8; assay: Induction of DNA damage response in human OVCAR-8 cells assessed as CHK1 Ser345 phosphorylation at 2.5 uM in presence of 2.5 nM CHK1 inhibitor LY2606368 after 24 hrs by Western blot analysis; format: functional, cell-based; summary of the method: as §2
[12] = system: OVCAR-8; assay: Induction of cell cycle arrest in human OVCAR-8 cells assessed as accumulation of cells at G1 phase at 2.5 uM for 20 hrs by propidium iodide staining based flow cytometry; format: functional
[13] = system: OVCAR-8; assay: Effect on gamma-H2AX expression in human OVCAR-8 cells at 2.5 uM for 20 hrs by immunofluorescent staining; format: functional, cell-based
Summary of the method: (§3)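 Cells were serum-starved for 16hr, then given JQ1 2.5 μM and/or LY2606368 10 nM for 20hr. They were fixed in 4% paraformaldehyde, permeabilized with 0.25% Triton X-100, and blocked in 10% goat serum. γ-H2AX (Ser139/Tyr142) antibody at 1:200 was applied for 2hr, then an Alexa Fluor secondary for 1hr at 4°C. Signal was read by flow cytometry.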

[14] = system: OVCAR-8; assay: Effect on gamma-H2AX phosphorylation in nucleus of human OVCAR-8 cells at 2.5 uM for 20 hrs by immunofluorescent staining; format: functional, cell-based; summary of the method: as §3
[15] = target: Bromodomain-containing protein 4 (Homo sapiens) (UniProt O60885); settings: OVCAR-8, dose 500.0 nM, time 24.0 hrs
[16] = target: Bromodomain-containing protein 4 (Homo sapiens) (UniProt O60885); settings: OVCAR-8, dose 500.0 nM, time 24.0 hrs; remark: listed apart in the source
[17] = system: OVCAR-5; assay: Cytotoxicity against human OVCAR-5 cells assessed as reduction in cell viability at 10 nM in presence of siCBX5 after 3 days by XTT assay; format: functional, cell-based; settings: time 3.0 day
Summary of the method: (§4)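 Cells were transfected with siRNA (final 20nM, DharmaFECT1) and seeded in 3 replicates 24hr later. Drug was added 24hr after seeding. Viability was read by XTT and normalized to siNeg-transfected cells.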

[18] = system: OVCAR-8; assay: Cytotoxicity against human OVCAR-8 cells assessed as reduction in cell viability at 10 nM in presence of siCBX5 after 3 days by XTT assay; format: functional, cell-based; settings: time 3.0 day; summary of the method: as §4
[19] = system: OVCAR-3; assay: Cytotoxicity against human OVCAR-3 cells assessed as reduction in cell viability at 10 nM in presence of siCBX5 after 3 days by XTT assay; format: functional, cell-based; settings: time 3.0 day; summary of the method: as §4
[20] = system: SK-OV-3; assay: Cytotoxicity against human SK-OV-3 cells assessed as reduction in cell viability at 10 nM in presence of siCBX5 after 3 days by XTT assay; format: functional, cell-based; settings: time 3.0 day; summary of the method: as §4
[21] = system: OVCAR-8; assay: Induction of abnormal nuclear morphology in human OVCAR-8 cells at 10 nM by immunostaining; format: functional, cell-based
Summary of the method: (§5)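 Ovcar8 cells were transfected with 20nM siRNA; for co-transfection, 10nM of each. At 24hr they were plated on coverslips, and 8hr later LY2606368 10nM was added for 24hr. Cells were fixed (4% paraformaldehyde), permeabilized (0.25% Triton X-100), blocked (10% goat serum) and stained for H3K4me3, γ-H2AX and DAPI. Sphericity is the ratio of two perpendicular nuclear diameters, over multiple fields of 10-40 cells.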

[22] = system: OVCAR-8; assay: Induction of abnormal nuclear morphology in human OVCAR-8 cells assessed as loss of nuclear roundness at 10 nM in presence of siCBX5 by immunostaining; format: functional, cell-based; summary of the method: as §5

Cc1sc2c(c1C)C(c1ccc(Cl)cc1)=N[C@@H](CC(=O)OC(C)(C)C)c1nnc(C)n1-2
IC50 [1]: 100 nM
IC50 [2]: 100 nM
IC50 [3]: 100 nM
IC50 [4]: 100 nM
IC50 [5]: 100 nM
Activity [6]: inactive
Activity [7]: inactive
Activity [8]: inactive
Activity [9]: inactive
Activity [10]: inactive
Activity [11]: inactive
Activity [12]: Active
Activity [13]: inactive
Activity [14]: inactive
inhibition [15]: Active
inhibition [16]: Active

COc1cccc(OCCCN)c1-c1cc(Nc2cnc(C#N)cn2)n[nH]1 [PREXASERTIB]
IC50 [1]: 3 nM
IC25 ([1]; time 3 day): 1.5 nM
IC50 [2]: 12 nM
IC25 ([2]; time 3 day): 6 nM
IC50 [3]: 10 nM
IC25 ([3]; time 3 day): 5 nM
IC50 [4]: 40 nM
IC25 ([4]; time 3 day): 10 nM
IC50 [5]: 10 nM
IC25 ([5]; time 3 day): 4 nM
Activity [17]: inactive
Activity [18]: inactive
Activity [19]: inactive
Activity [20]: inactive
Activity [21]: Active
Activity [22]: inactive
